Data from ChEMBL document CHEMBL4359898, “Pyrazolo-benzothiazole hybrids: Synthesis, anticancer properties and evaluation of antiangiogenic activity using in vitro VEGFR-2 kinase and in vivo transgenic zebrafish model” (Eur J Med Chem, 2019).
The source made the active and inactive calls. The calls are words filed in the database; no cut-off is given here.

Columns and labels:
PC-3 [1] = experiment: Induction of apoptosis in human PC3 cells assessed as early apoptotic cells at 3 uM incubated for 48 hrs by annexin V FITC and propidium iodide staining based flow cytometry (reference value: 2.8 %); type: functional
Outline: (§1)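 PC-3 cells at 1 × 10^6 per well were treated 48 h at […]. Cells were trypsinised, washed in PBS and resuspended in annexin binding buffer. Annexin V-FITC and PI were added for 15 min at room temperature. 10000 cells were analysed by flow cytometry and sorted into quadrants as live, early apoptotic, late apoptotic or necrotic.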

PC-3 [2] = experiment: Induction of apoptosis in human PC3 cells assessed as late apoptotic cells at 1 uM incubated for 48 hrs by annexin V FITC and propidium iodide staining based flow cytometry (reference value: 1.2 %); type: functional; outline: as §1
PC-3 [3] = experiment: Induction of apoptosis in human PC3 cells assessed as viable cells at 5 uM incubated for 48 hrs by annexin V FITC and propidium iodide staining based flow cytometry (reference value: 95 %); type: functional; conditions: PC-3, 48 h, read-out: Activity; outline: as §1
Danio rerio [4] = experiment: Antiangiogenic activity in transgenic fli1a:EGFP-tagged zebrafish embryo assessed as reduction in intersegmental vessel sprouting at 0.5 uM administered from 24 hrs post fertilization and measured after 72 hrs by fluorescence microscopy relative to control; type: functional; design: scale not given: the % may be the effect or the level left
Outline: (§2)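 Embryos staged after natural spawning and kept in E3 medium at 28.5 °C. At 1 dpf, 10 embryos per well were placed in E3 containing compound at […] and incubated 72 h at 28.5 °C. Untreated and 1% DMSO vehicle controls were included. Larvae were anaesthetised with 0.01% tricaine and mounted in 1% low-melt agarose. ISVs were imaged in the green channel, and % defective ISVs was counted manually.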

PC-3 [5] = conditions: Homo sapiens, 3 uM
Danio rerio [6] = experiment: Antiangiogenic activity in transgenic fli1a:EGFP-tagged zebrafish embryo assessed as reduction in intersegmental vessel sprouting administered from 24 hrs post fertilization and measured after 72 hrs by fluorescence microscopy; type: functional, organism-based; outline: as §2
PC-3 [7] = experiment: Induction of apoptosis in human PC3 cells assessed as late apoptotic cells at 3 uM incubated for 48 hrs by annexin V FITC and propidium iodide staining based flow cytometry (reference value: 1.2 %); type: functional; outline: as §1
PC-3 [8] = experiment: Induction of apoptosis in human PC3 cells assessed as early apoptotic cells at 5 uM incubated for 48 hrs by annexin V FITC and propidium iodide staining based flow cytometry (reference value: 2.8 %); type: functional; outline: as §1
U-87 MG [9] = experiment: Cytotoxicity against human U87MG cells assessed as reduction in cell viability incubated for 72 hrs by MTT assay
PC-3 [10] = experiment: Induction of apoptosis in human PC3 cells assessed as viable cells at 3 uM incubated for 48 hrs by annexin V FITC and propidium iodide staining based flow cytometry (reference value: 95 %); type: functional; conditions: PC-3, 48 h, read-out: Activity; outline: as §1
PC-3 [11] = experiment: Cell cycle arrest in human PC3 cells assessed as reduction in S phase population at 1 uM incubated for 48 hrs by propidium iodide staining based flow cytometry; type: functional
PC-3 [12] = experiment: Induction of apoptosis in human PC3 cells assessed as nuclei fragmentation incubated for 48 hrs by […] staining based fluorescence microscopy; type: functional, cell-based
Outline: (§3)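 PC-3 cells on coverslips (1 × 10^6 per well) were incubated 48 h with […]. Cells were PBS-washed, 4% paraformaldehyde was added, and they were stained 20 min with […]. After three PBS washes, nuclei were examined by fluorescence microscopy for chromatin condensation and fragmentation.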

HT-29 = experiment: Cytotoxicity against human HT-29 cells assessed as reduction in cell viability incubated for 72 hrs by MTT assay; conditions: HT-29, 72 h
PC-3 [13] = experiment: Induction of apoptosis in human PC3 cells assessed as mitochondrial membrane potential loss incubated for 48 hrs by JC1 staining based fluorescence microscopy; type: functional, cell-based
Outline: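 PC-3 cells were plated at 5 × 10^5 cells/mL and incubated 48 h with […]. The medium was then replaced with fresh medium containing JC-1 for 20 min. After three PBS washes, red and green fluorescence was imaged, and depolarisation was read as a rise in the green/red ratio.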

PC-3 [14] = experiment: Induction of apoptosis in human PC3 cells incubated for 48 hrs by annexin V FITC and propidium iodide staining based flow cytometry; type: functional, cell-based; outline: as §1
PC-3 [15] = experiment: Cell cycle arrest in human PC3 cells assessed as accumulation in G0/G1 phase at 3 uM incubated for 48 hrs by propidium iodide based flow cytometry (reference value: 51.3 %); type: functional
PC-3 [16] = experiment: Induction of apoptosis in human PC3 cells assessed as late apoptotic cells at 5 uM incubated for 48 hrs by annexin V FITC and propidium iodide staining based flow cytometry (reference value: 1.2 %); type: functional; outline: as §1
PC-3 [17] = experiment: Cell cycle arrest in human PC3 cells assessed as accumulation in G0/G1 phase incubated for 48 hrs by propidium iodide based flow cytometry; type: functional
PC-3 [18] = experiment: Induction of apoptosis in human PC3 cells assessed as viable cells at 1 uM incubated for 48 hrs by annexin V FITC and propidium iodide staining based flow cytometry (reference value: 95 %); type: functional; conditions: PC-3, 48 h, read-out: Activity; outline: as §1
PC-3 [19] = experiment: Induction of apoptosis in human PC3 cells assessed as early apoptotic cells at 1 uM incubated for 48 hrs by annexin V FITC and propidium iodide staining based flow cytometry (reference value: 2.8 %); type: functional; outline: as §1
U-87 MG [20] = conditions: Homo sapiens; U-87MG ATCC
PC-3 [21] = experiment: Induction of apoptosis in human PC3 cells assessed as nuclei condensation incubated for 48 hrs by […] staining based fluorescence microscopy; type: functional, cell-based; outline: as §3
PC-3 [22] = experiment: Cytotoxicity against human PC3 cells assessed as reduction in cell viability incubated for 72 hrs by MTT assay; conditions: PC-3, 72 h
HEK-293T = experiment: Cytotoxicity against HEK293T cells assessed as reduction in cell viability incubated for 72 hrs by MTT assay; conditions: Homo sapiens
PC-3 [23] = conditions: Homo sapiens, 1 to 5 uM
Danio rerio [24] = experiment: Antiangiogenic activity in transgenic fli1a:EGFP-tagged zebrafish embryo assessed as reduction in intersegmental vessel sprouting at 1 uM administered from 24 hrs post fertilization and measured after 72 hrs by fluorescence microscopy relative to control; type: functional; design: scale not given: the % may be the effect or the level left; outline: as §2
PC-3 [25] = experiment: Inhibition of cell migration in human PC3 cells at 5 uM incubated for 48 hrs by phase contrast microscopy based scratch wound healing assay relative to control; type: functional; conditions: PC-3, 48 h
Outline: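 Confluent PC-3 monolayers were scratched with a pipette tip to leave lanes about 1 mm wide, and debris was washed off with PBS. Cells were given complete medium alone or medium containing […]. Wounds were imaged by phase contrast at time zero and after 48 h.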

Danio rerio [26] = experiment: Antiangiogenic activity in transgenic fli1a:EGFP-tagged zebrafish embryo assessed as reduction in intersegmental vessel sprouting at 0.1 uM administered from 24 hrs post fertilization and measured after 72 hrs by fluorescence microscopy relative to control; type: functional; design: scale not given: the % may be the effect or the level left; outline: as §2
PC-3 [27] = experiment: Induction of apoptosis in human PC3 cells at incubated for 48 hrs by […] staining based fluorescence microscopy; type: functional, cell-based; outline: as §3
PC-3 [28] = experiment: Induction of apoptosis in human PC3 cells assessed as necrotic cells at 1 uM incubated for 48 hrs by annexin V FITC and propidium iodide staining based flow cytometry (reference value: 1 %); type: functional; outline: as §1
PC-3 [29] = experiment: Cell cycle arrest in human PC3 cells assessed as accumulation in G0/G1 phase at 5 uM incubated for 48 hrs by propidium iodide based flow cytometry (reference value: 51.3 %); type: functional
PC-3 [30] = experiment: Induction of apoptosis in human PC3 cells assessed as necrotic cells at 5 uM incubated for 48 hrs by annexin V FITC and propidium iodide staining based flow cytometry (reference value: 1 %); type: functional; outline: as §1
PC-3 [31] = experiment: Induction of apoptosis in human PC3 cells assessed as necrotic cells at 3 uM incubated for 48 hrs by annexin V FITC and propidium iodide staining based flow cytometry (reference value: 1 %); type: functional; outline: as §1
A549 = experiment: Cytotoxicity against human A549 cells assessed as reduction in cell viability incubated for 72 hrs by MTT assay; conditions: A549, 72 h
PC-3 [32] = experiment: Cell cycle arrest in human PC3 cells assessed as accumulation in G0/G1 phase at 1 uM incubated for 48 hrs by propidium iodide based flow cytometry (reference value: 51.3 %); type: functional
PC-3 [33] = experiment: Cell cycle arrest in human PC3 cells assessed as reduction in G2/M phase population at 1 uM incubated for 48 hrs by propidium iodide staining based flow cytometry; type: functional
Danio rerio [34] = experiment: Antiangiogenic activity in transgenic fli1a:EGFP-tagged zebrafish embryo assessed as reduction in intersegmental vessel sprouting at 0.1 to 1 uM administered from 24 hrs post fertilization and measured after 72 hrs by fluorescence microscopy relative to control; type: functional; design: scale not given: the % may be the effect or the level left; outline: as §2

## O=C(Nc1nc2ccc(Cl)cc2s1)c1cn(-c2ccccc2)nc1-c1ccc(F)cc1
PC-3 [1]
  Activity: 13.8%
PC-3 [2]
  Activity: 3.7%
PC-3 [3]
  viability at 5 µM: 70.9%
Danio rerio [4]
  Activity: 47.3%
PC-3 [5]
  inhibition: Active
Danio rerio [6]
  Activity: Dose-dependent effect
PC-3 [7]
  Activity: 6.9%
PC-3 [8]
  Activity: 16.7%
U-87 MG [9]
  IC50: 6.77 µM
PC-3 [10]
  viability at 3 µM: 77.2%
PC-3 [11]
  Activity: Active
PC-3 [12]
  Activity: Dose-dependent effect
HT-29
  IC50: 3.32 µM
PC-3 [13]
  Activity: Dose-dependent effect
PC-3 [14]
  Activity: Dose-dependent effect
PC-3 [15]
  Activity: 74.8%
PC-3 [16]
  Activity: 9.6%
PC-3 [17]
  Activity: Dose-dependent effect
PC-3 [18]
  viability at 1 µM: 84.8%
PC-3 [19]
  Activity: 10.4%
U-87 MG [20]
  inhibition: Active
PC-3 [21]
  Activity: Dose-dependent effect
PC-3 [22]
  IC50: 3.17 µM
HEK-293T
  IC50: 45.7 µM
PC-3 [23]
  inhibition: Active
Danio rerio [24]
  Activity: 54.5%
PC-3 [25]
  inhibition at 5 µM: 100%
Danio rerio [26]
  Activity: 16%
PC-3 [27]
  Activity: Dose-dependent effect
PC-3 [28]
  Activity: 1.1%
PC-3 [29]
  Activity: 81.4%
PC-3 [30]
  Activity: 2.8%
PC-3 [31]
  Activity: 2.1%
A549
  IC50: 3.87 µM
PC-3 [32]
  Activity: 65.5%
PC-3 [33]
  Activity: Active

## COc1ccc(-c2nn(-c3ccccc3)cc2C(=O)Nc2nc3ccccc3s2)cc1
U-87 MG [9]
  IC50: 11.5 µM
HT-29
  IC50: 10.5 µM
PC-3 [22]
  IC50: 6.67 µM
HEK-293T
  IC50: 18.9 µM
A549
  IC50: 13.7 µM

## O=C(Nc1nc2ccc(F)cc2s1)c1cn(-c2ccccc2)nc1-c1ccc(F)cc1
U-87 MG [9]
  IC50: 12.5 µM
HT-29
  IC50: 4.16 µM
PC-3 [22]
  IC50: 5.26 µM
HEK-293T
  IC50: 16.7 µM
A549
  IC50: 6.65 µM

## CNC(=O)c1ccccc1Sc1ccc2c(/C=C/c3ccccn3)n[nH]c2c1 [AXITINIB]
Danio rerio [34]
  Activity: 63.1 - 90.4%

## O=C(Nc1nc2ccccc2s1)c1cn(-c2ccccc2)nc1-c1ccccc1
U-87 MG [9]
  IC50: 8.96 µM
HT-29
  IC50: 16.8 µM
PC-3 [22]
  IC50: 10.4 µM
HEK-293T
  IC50: > 50 µM
A549
  IC50: 13.5 µM

## COc1ccc2nc(NC(=O)c3cn(-c4ccccc4)nc3-c3ccc(Cl)cc3)sc2c1
U-87 MG [9]
  IC50: 21.2 µM
HT-29
  IC50: 18.6 µM
PC-3 [22]
  IC50: 29.3 µM
HEK-293T
  IC50: 29.6 µM
A549
  IC50: 31.4 µM

## COc1ccc2nc(NC(=O)c3cn(-c4ccccc4)nc3-c3ccccc3)sc2c1
U-87 MG [9]
  IC50: 40.6 µM
HT-29
  IC50: > 50 µM
PC-3 [22]
  IC50: 17.5 µM
HEK-293T
  IC50: > 50 µM
A549
  IC50: > 50 µM

## COc1ccc(-c2nn(-c3ccccc3)cc2C(=O)Nc2nc3ccc(OC)cc3s2)cc1
U-87 MG [9]
  IC50: 5.89 µM
HT-29
  IC50: > 50 µM
PC-3 [22]
  IC50: 13.5 µM
HEK-293T
  IC50: > 50 µM
A549
  IC50: 18.9 µM

## O=C(Nc1nc2ccc(F)cc2s1)c1cn(-c2ccccc2)nc1-c1ccc(Cl)cc1
U-87 MG [9]
  IC50: 7.77 µM
HT-29
  IC50: 4.97 µM
PC-3 [22]
  IC50: 5.79 µM
HEK-293T
  IC50: > 50 µM
A549
  IC50: 8.86 µM

## COc1ccc2nc(NC(=O)c3cn(-c4ccccc4)nc3-c3ccc(F)cc3)sc2c1
U-87 MG [9]
  IC50: > 50 µM
HT-29
  IC50: 33.2 µM
PC-3 [22]
  IC50: 12.8 µM
HEK-293T
  IC50: > 50 µM
A549
  IC50: > 50 µM
